Active and inactive are the calls of the source. The rule behind the calls is not given here.
Columns and labels:
Stromelysin-1 = Stromelysin-1 (Homo sapiens, UniProt P08254); experiment: Inhibition of MMP3
How it was run: (§1)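 Human recombinant enzymes in Tris 50 mM pH 7.5, NaCl 150 mM, CaCl2 10 mM, Brij 35 0.05%, DMSO 1%. Final enzyme: MMP-1 2.0 nM, MMP-2 2.9, MMP-3 5, MMP-8 1.5, MMP-9 2.7, MMP-14 cd 1, MMP-16 cd 15, TACE 7.5 nM. Pro-MMP-1/-2/-8 activated with APMA 2 mM, pro-MMP-9 with APMA 1 mM, each 1 h at 37 °C. Pro-MMP-3 activated with trypsin 5 µg/mL for 30 min at 37 °C, then soybean trypsin inhibitor.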

Neutrophil collagenase = Neutrophil collagenase (Homo sapiens, UniProt P22894); experiment: Inhibition of MMP8; how it was run: as §1
[1] = molecular target: Matrix metalloproteinase-9 (Homo sapiens, UniProt P14780); experiment: Inhibition of MMP9; how it was run: as §1
Interstitial collagenase [2] = molecular target: T1, Interstitial collagenase (Homo sapiens, UniProt P03956); experiment: Inhibition of MMP1; how it was run: as §1
T1 sequence (P03956 whole entry): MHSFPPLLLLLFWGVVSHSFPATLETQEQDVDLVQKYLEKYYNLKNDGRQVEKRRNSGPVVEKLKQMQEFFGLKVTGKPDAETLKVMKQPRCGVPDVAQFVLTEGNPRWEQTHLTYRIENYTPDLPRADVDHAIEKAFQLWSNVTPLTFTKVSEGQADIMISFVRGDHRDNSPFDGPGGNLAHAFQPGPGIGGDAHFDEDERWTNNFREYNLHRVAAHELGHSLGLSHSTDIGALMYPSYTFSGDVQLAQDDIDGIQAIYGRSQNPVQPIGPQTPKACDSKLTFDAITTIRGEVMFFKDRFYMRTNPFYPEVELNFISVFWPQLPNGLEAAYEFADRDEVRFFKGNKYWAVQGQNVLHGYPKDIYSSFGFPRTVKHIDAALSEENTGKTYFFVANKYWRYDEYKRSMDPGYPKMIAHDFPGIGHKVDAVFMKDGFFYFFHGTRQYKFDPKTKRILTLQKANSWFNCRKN

[3] = molecular target: 72 kDa type IV collagenase (Homo sapiens, UniProt P08253); experiment: Inhibition of MMP2; how it was run: as §1
Collagenase 3 [4] = molecular target: T2, Collagenase 3 (Homo sapiens, UniProt P45452); experiment: Inhibition of MMP13
[5] = molecular target: Matrix metalloproteinase-14 (Homo sapiens, UniProt P50281); experiment: Inhibition of human recombinant MMP14; how it was run: as §1
Interstitial collagenase [6] = molecular target: T1, Interstitial collagenase; experiment: Inhibition of MMP1-mediated collagen degradation by SDS-PAGE
How it was run: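 Full-length MMP-1 (0.5 nM) preincubated with inhibitor (0–10 µM) for 2 h at 25 °C in Tris-HCl 50 mM pH 7.5, NaCl 150 mM, CaCl2 5 mM, Brij-35 0.05%, NaN3 0.02%. Guinea-pig skin acid-soluble collagen (final 1.35 mg/mL) added, 16 h at 25 °C, stopped with EDTA. Full-length and 3/4-fragment α2 chains quantified by densitometry after 7.5% SDS-PAGE with Coomassie stain; IC50 derived.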

Collagenase 3 [7] = molecular target: T2, Collagenase 3; experiment: Inhibition of MMP13-mediated collagen degradation by SDS-PAGE
[8] = molecular target: Matrix metalloproteinase-16 (Homo sapiens, UniProt P51512); experiment: Inhibition of human recombinant MMP16; how it was run: as §1
[9] = molecular target: Disintegrin and metalloproteinase domain-containing protein 17 (Homo sapiens, UniProt P78536); experiment: Inhibition of TACE; how it was run: as §1
Sus scrofa [10] = species: Sus scrofa; experiment: Inhibition of MMP13-mediated collagen degradation in long term IL-1-alpha-stimulated pig articular cartilage explant culture assessed as hydroxyproline release
How it was run: (§2)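 Porcine metacarpophalangeal cartilage explants from 3–9-month pigs were rested 24 h with serum, then 3 days serum-free. They were stimulated with IL-1α 10 ng/mL plus inhibitor at 0.1, 1 or 10 µM in serum-free DMEM, with medium changed every 3–4 days. Hydroxyproline was measured in the medium after 6 N HCl hydrolysis, using chloramine T/DMBA and absorbance at 560 nm against a standard curve. Cumulative release was corrected for unstimulated background.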

Sus scrofa [11] = species: Sus scrofa; experiment: Inhibition of MMP13-mediated collagen degradation in long term IL-1-alpha-stimulated pig articular cartilage explant culture assessed as hydroxyproline release at 1 uM; how it was run: as §2
Sus scrofa [12] = species: Sus scrofa; experiment: Inhibition of MMP13-mediated collagen degradation in long term IL-1-alpha-stimulated pig articular cartilage explant culture assessed as hydroxyproline release at 10 uM; how it was run: as §2

Disintegrin and metalloproteinase domain-containing protein 17, sequence (P78536 whole entry, the tested form may be a part): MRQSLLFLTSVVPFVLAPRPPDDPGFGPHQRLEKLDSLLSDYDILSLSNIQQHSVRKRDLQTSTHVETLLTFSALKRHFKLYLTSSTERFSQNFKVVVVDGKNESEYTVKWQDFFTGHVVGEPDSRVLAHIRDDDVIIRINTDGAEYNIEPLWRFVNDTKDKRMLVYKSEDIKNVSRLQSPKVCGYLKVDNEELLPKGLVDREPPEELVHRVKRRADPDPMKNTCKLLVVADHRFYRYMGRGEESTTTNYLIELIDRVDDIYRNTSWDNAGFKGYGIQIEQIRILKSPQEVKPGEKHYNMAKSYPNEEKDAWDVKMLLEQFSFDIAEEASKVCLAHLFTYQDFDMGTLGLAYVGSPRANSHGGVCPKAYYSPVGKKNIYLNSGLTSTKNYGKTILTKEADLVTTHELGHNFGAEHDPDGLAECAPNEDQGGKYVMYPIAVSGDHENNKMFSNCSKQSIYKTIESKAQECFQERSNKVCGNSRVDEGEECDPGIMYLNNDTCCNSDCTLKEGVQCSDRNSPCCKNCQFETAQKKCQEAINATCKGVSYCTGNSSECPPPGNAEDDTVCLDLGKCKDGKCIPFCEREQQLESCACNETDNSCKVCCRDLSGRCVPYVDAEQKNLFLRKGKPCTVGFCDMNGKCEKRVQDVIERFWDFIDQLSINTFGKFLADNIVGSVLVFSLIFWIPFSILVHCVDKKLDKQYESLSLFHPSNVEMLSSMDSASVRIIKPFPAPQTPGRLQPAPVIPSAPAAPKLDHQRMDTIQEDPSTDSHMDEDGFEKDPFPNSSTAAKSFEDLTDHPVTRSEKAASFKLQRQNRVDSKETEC
Matrix metalloproteinase-16, sequence (P51512 whole entry, the tested form may be a part): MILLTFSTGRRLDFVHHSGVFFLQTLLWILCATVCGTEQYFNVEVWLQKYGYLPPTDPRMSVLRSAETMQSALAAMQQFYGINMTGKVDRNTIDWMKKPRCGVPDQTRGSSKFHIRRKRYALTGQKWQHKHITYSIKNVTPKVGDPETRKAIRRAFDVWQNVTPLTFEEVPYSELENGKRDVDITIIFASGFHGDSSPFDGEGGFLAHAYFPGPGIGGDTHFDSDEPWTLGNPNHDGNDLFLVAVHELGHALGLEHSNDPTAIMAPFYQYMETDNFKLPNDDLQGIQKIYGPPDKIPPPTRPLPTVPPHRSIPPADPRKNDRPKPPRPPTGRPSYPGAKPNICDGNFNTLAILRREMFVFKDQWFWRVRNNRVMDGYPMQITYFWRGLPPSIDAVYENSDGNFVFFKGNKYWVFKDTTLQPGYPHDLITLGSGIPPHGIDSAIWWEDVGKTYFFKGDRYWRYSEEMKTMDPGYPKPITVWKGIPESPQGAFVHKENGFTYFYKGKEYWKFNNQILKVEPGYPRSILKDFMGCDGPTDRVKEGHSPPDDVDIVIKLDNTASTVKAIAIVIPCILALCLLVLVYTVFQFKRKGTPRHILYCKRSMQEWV
Stromelysin-1, sequence (P08254 whole entry): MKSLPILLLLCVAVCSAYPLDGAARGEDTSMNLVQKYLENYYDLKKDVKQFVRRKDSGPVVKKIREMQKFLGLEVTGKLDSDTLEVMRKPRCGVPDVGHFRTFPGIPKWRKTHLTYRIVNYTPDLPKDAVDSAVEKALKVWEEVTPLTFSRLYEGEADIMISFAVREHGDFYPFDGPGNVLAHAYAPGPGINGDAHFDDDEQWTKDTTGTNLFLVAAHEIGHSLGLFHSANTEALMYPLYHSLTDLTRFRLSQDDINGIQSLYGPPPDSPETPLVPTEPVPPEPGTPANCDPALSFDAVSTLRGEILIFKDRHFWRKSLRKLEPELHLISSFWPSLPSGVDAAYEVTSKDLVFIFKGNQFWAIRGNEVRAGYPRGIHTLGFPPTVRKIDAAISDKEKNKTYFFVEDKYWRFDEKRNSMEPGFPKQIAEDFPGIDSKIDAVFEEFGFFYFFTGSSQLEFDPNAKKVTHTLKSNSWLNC
72 kDa type IV collagenase, sequence (P08253 whole entry): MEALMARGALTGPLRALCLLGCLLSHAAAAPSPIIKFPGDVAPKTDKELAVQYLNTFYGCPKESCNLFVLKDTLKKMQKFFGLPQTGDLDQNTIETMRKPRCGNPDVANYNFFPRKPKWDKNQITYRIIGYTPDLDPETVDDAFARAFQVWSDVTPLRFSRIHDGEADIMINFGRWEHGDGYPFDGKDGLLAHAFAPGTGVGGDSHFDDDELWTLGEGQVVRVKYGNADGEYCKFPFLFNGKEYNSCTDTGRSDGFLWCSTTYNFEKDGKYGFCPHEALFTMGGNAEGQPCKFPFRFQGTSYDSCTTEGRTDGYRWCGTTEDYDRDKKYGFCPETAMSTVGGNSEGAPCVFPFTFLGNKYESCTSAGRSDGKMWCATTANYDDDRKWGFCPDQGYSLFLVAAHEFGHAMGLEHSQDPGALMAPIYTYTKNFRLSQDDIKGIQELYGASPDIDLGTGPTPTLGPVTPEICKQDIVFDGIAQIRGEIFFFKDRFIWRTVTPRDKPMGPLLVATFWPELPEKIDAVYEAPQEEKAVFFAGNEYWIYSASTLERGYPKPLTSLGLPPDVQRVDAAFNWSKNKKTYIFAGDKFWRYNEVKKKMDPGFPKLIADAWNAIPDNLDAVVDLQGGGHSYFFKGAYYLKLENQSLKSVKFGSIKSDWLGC
Neutrophil collagenase, sequence (P22894 whole entry): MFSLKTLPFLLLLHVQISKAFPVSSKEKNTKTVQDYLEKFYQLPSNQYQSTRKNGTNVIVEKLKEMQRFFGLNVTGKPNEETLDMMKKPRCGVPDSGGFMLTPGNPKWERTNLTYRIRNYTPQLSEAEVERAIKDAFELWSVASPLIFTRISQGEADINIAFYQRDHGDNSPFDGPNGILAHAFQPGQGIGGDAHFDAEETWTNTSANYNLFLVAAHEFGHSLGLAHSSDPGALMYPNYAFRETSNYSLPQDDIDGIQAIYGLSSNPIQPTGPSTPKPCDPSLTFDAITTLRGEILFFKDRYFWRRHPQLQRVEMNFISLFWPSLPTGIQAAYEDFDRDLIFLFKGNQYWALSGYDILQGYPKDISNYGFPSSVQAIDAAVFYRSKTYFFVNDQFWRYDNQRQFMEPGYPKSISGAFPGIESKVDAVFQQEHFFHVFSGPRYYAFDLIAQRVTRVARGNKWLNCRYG
Matrix metalloproteinase-9, sequence (P14780 whole entry): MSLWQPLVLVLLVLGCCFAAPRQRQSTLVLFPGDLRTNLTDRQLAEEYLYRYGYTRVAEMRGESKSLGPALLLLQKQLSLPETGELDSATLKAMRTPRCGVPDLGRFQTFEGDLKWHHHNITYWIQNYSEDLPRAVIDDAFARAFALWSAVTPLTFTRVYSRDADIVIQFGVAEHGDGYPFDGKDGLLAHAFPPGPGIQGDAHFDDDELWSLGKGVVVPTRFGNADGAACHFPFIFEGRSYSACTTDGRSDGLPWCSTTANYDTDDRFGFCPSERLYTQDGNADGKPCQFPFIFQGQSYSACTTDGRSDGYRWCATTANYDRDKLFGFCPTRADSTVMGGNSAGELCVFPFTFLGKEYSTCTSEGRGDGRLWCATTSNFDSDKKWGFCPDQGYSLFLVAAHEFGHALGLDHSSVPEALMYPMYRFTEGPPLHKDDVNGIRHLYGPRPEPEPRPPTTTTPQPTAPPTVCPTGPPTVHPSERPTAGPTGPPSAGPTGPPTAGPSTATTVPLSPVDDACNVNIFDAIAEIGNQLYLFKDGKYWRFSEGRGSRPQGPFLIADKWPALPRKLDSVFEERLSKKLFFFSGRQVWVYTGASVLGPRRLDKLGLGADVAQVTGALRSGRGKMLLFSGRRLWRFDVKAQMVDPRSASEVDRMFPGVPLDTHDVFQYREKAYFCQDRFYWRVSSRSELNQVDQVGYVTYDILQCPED

SMILES	IC50 (Stromelysin-1) [nM]	IC50 (Neutrophil collagenase) [nM]	IC50 [1] [nM]	IC50 (Interstitial collagenase [2]) [nM]	IC50 [3] [nM]	IC50 (Collagenase 3 [4]) [nM]	IC50 [5] [nM]	IC50 (Interstitial collagenase [6]) [nM]	IC50 (Collagenase 3 [7]) [nM]	Ki [3] [nM]	Ki (Collagenase 3 [4]) [nM]	IC50 [8] [nM]	IC50 [9] [nM]	inhibition (Sus scrofa [10])	inhibition (Sus scrofa [11])	inhibition (Sus scrofa [12])
CC(C)CN(CC(=O)NO)S(=O)(=O)c1ccc(-c2ccccc2)cc1	920	48	34	4800	12	39	530	4100	9.4							
COc1ccc(-c2ccc(S(=O)(=O)N(CC(=O)NO)OC(C)C)cc2)cc1	1800	65	160	13000	4.2	10	1000			3.8	5.8					
COc1ccc(-c2ccc(S(=O)(=O)N(CC(=O)NO)OC(C)C)s2)cc1	1200	110	250	> 10000	17	25	> 1000									
CCCCOc1ccc(-c2ccc(S(=O)(=O)N(CC(=O)NO)OC(C)C)cc2)cc1	1600	560	44	11000	5.5	15	5500									
CCCCc1ccc(C#Cc2ccc(S(=O)(=O)N(CC(=O)NO)OC(C)C)s2)cc1	4300	7600	4400	13000	360	260	11000									
CC(C)ON(CC(=O)NO)S(=O)(=O)c1ccc(-c2ccc(F)cc2)s1	9100	440	3200	20000	310	600	6500									
CC(C)ON(CC(=O)NO)S(=O)(=O)c1ccc(Oc2ccccc2)cc1	1200	66	110	59000	26	63	590									
CC(C)ON([C@@H](C(=O)NO)C(C)C)S(=O)(=O)c1ccc(-c2ccc(OCc3ccc(Cl)cc3)cc2)cc1	180	63	69	48000	9.6	3	14000	15000	1.4	54	29	5000	> 100000	Dose-dependent effect	Active	
CC(C)ON(CC(=O)NO)S(=O)(=O)c1ccc(/C=C/c2ccc(-c3ccccc3)cc2)cc1	710	3600	2300	5600	74	41	2800									
CSc1ccc(-c2ccc(S(=O)(=O)N(CC(=O)NO)OC(C)C)cc2)cc1	1300	37	77	3300	1.5	7.2	320									
CCc1ccc(-c2ccc(S(=O)(=O)N(CC(=O)NO)OC(C)C)s2)cc1	4300	140	680	> 10000	56	91	2400									
CC(C)ON(CC(=O)NO)S(=O)(=O)c1ccc(-c2ccc(OCc3ccc(Cl)cc3)cc2)cc1	1800	1700	1100	13000	40	19	3400			25	8.2	15000	35000			
CC(C)ON(CC(=O)NO)S(=O)(=O)c1ccc(-c2ccccc2)cc1	5900	260		12000		45	2300	2900	25	13	20	900	> 100000	Dose-dependent effect		Active
O=C(CNS(=O)(=O)c1ccc(-c2ccccc2)cc1)NO	320	7	34	610	2	2.8	70	970	2.4							

Reference: ChEMBL document CHEMBL1158483, “N-O-isopropyl sulfonamido-based hydroxamates: design, synthesis and biological evaluation of selective matrix metalloproteinase-13 inhibitors as potential therapeutic agents for osteoarthritis” (J Med Chem, 2009)
